The results in this text go back to ChEMBL document CHEMBL4020824, “Discovery of Potent and Orally Bioavailable Dihydropyrazole GPR40 Agonists” (J Med Chem, 2018).

The nature of data set [1]: Tmax in C57BL6 mouse at 1 mg/kg, po administered as single dose measured up to 24 hrs post dose by LC-MS/MS analysis. It is filed as ADME, organism-based. Particulars: in vivo.
Data set [2] is described as follows: Half life in Beagle dog at 0.5 mg/kg, iv administered as single dose measured up to 24 hrs post dose by LC-MS/MS analysis. To be noted: in vivo. It is filed as ADME, organism-based, Canis lupus familiaris.
The nature of data set [3]: Volume of distribution at steady state in Beagle dog at 0.5 mg/kg, iv administered as single dose measured up to 24 hrs post dose by LC-MS/MS analysis. It counts as ADME, organism-based, Canis lupus familiaris. Particulars: in vivo, read-out: Vdss.
The test system of data set [4] is Mus musculus. Briefly: Antidiabetic activity in C57BL/6J mouse assessed as reduction in plasma glucose excursion at 3 mg/kg, po administered 1 hr prior to glucose challenge measured after 120 mins by OGTT assay. It counts as functional, organism-based.
Data set [5] can be described thus: Cmax in Sprague-Dawley rat at 3 mg/kg, po administered as single dose measured up to 24 hrs post dose by LC-MS/MS analysis. It is filed as ADME, organism-based. More on the design: dose 3 mg/kg, route oral. Particulars: in vivo.
Data set [6] in a line: Volume of distribution at steady state in Sprague-Dawley rat at 1 mg/kg, iv administered as single dose measured up to 24 hrs post dose by LC-MS/MS analysis. It is filed as ADME, organism-based. To be noted: in vivo, read-out: Vdss.
Data set [7] can be described thus: Clearance in Sprague-Dawley rat at 1 mg/kg, iv administered as single dose measured up to 24 hrs post dose by LC-MS/MS analysis. It is filed as ADME, organism-based. Particulars: in vivo.
Data set [8] can be described thus: Clearance in CD1 mouse at 1 mg/kg, iv administered as bolus dose or 1 mg/kg, po administered as single dose measured up to 24 hrs post dose by LC-MS/MS analysis. It is filed as ADME, organism-based. Particulars: in vivo.
In data set [9] the test system is Mus musculus. Description: Antidiabetic activity in po dosed C57BL/6J mouse assessed as reduction of plasma glucose excursion administered 1 hr prior to glucose challenge measured after 120 mins by IPGTT. It is filed as functional, organism-based.
For another data set, the species on record is Homo sapiens. Description: Inhibition of FFAR (unknown origin) at <10 uM. The method in brief: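 Part of a proprietary selectivity counterscreen panel covering GPCRs (including the related free fatty acid receptors), nuclear hormone receptors, transporters, ion channels and hERG. Activity was scored against a 10 µM threshold.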
Data set [10] can be described thus: Clearance in Beagle dog at 0.5 mg/kg, iv administered as single dose measured up to 24 hrs post dose by LC-MS/MS analysis. It counts as ADME, organism-based, Canis lupus familiaris. Particulars: in vivo.

Activity calls are given as the source filed them.

For `COc1cc(N2CC[C@@H](Oc3ccc(N4N=C(C(F)(F)F)[C@@H](C)[C@@H]4CC(=O)O)cc3)[C@H](C)C2)c(Cl)cn1`, the Tmax in data set [1] is 1 h. Moreover, in data set [2], the half-life is 5.2 h. The Vd in data set [3] came out at 0.6 L/kg; in data set [6] it was 0.3 L/kg. Also, the outcome with Mus musculus [4] was Active. The same molecule had a Cmax in data set [5] of 3.5 µM. Further, the clearance was 3.4 mL/min/kg in [7], 2 mL/min/kg in data set [8] and 2.2 mL/min/kg in [10]. Further, the Activity result in the data set on Mus musculus [9] is “Dose-dependent effect”. Moreover, the inhibition entry in the data set filed under Homo sapiens was “inactive”.

For orientation: Tmax means the time from dosing to the highest level. The term half-life denotes how long it takes for the measured level to halve. One may read the Cmax as the maximum level reached in the sampled fluid or tissue.
